697 NFkB inh = inhibitors of the PMA/ionomycin-induced NF-kB reporter in 697 B cells. AID 435022. inhibition, % at 4 µM. 697 B-cell NF-kB luciferase reporter, 16 h. 330,000 compounds, 0.33% hits; in the data active = inhibition above about 35%
Jurkat NFkB inh = inhibitors of the PMA/ionomycin-induced NF-kB reporter in Jurkat cells; 330,000 compounds, 0.53% hits; PMA/ionomycin-induced NF-kB luciferase reporter, luminescence; AID 435003; inhibition, % at 4 µM; in the data active = inhibition above about 50%
Gli-Sufu antag = blocks Gli-Sufu signaling in a luciferase reporter | Sufu-KO-LIGHT fibroblasts, Gli luciferase reporter luminescence | AID 588413 | inhibition, % at 5 µM | 340,000 compounds, 0.74% hits;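 active = inhibition above about 55%, limit read from the data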;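 note: 0% = DMSO-treated cells and 100% = wells with medium but no cells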
GalR3 antagonist = antagonists of human GalR3; HEK293 GalR3-CNG cAMP membrane potential fluorescence; galR3 body fused to GalR1 C-terminus; O60755; 360,000 compounds, 0.44% hits; inhibition, % at 3 µM;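 active = inhibition above the screen-wide average plus 3 SD, cut at about 13% in these data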;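 note: forskolin and galanin both at EC90 stimulate the cells; cAMP rise reported by CNG channel membrane potential dye signal; 0% = forskolin plus galanin with DMSO and 100% = forskolin alone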
Target sequence (O60755 1-299 limits assumed): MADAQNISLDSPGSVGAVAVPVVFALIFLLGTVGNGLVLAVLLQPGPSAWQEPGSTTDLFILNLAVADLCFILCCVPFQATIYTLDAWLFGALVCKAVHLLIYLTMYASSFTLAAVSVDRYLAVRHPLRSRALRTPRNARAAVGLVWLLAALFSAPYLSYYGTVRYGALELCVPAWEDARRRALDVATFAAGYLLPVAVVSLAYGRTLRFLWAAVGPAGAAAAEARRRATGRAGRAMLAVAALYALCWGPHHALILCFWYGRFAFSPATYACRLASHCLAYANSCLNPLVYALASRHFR
NR2E3 ag-1 = activates human photoreceptor nuclear receptor NR2E3 | Q9Y5X4 | GST-NR2E3/biotin-RetCOR TR-FRET, 1536-well | inhibition of corepressor binding, % at 4.78 µM | 320,000 compounds, 0.12% hits;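 active = percent inhibition above the cutoff of mean plus 3 SD of all tested compounds, set per screening campaign, cut at about 20% in these data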;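 note: 0% = DMSO wells and 100% = biotin wells as full block of FRET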
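Material: NR2E3–RetCOR corepressor complex | Quantity: 1.35 nM GST-tagged NR2E3 final | Schedule: 5 h at 4 °C | Replication: Singlicate compound wells | Reagent: RetCOR corepressor, biotinylated, 7 nM | Controls: Biotin wells as high control, 0.6% DMSO wells as low control | Signal: TR-FRET, Eu(K)-anti-GST donor, streptavidin-D2 acceptor, ex 340, em 617/671 nm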
NR2E3 ag-2 = activates human NR2E3 receptor. CHO-S Gal4-NCOR/VP16-NR2E3 two-hybrid, luciferase. Q9Y5X4. inhibition of corepressor binding, % at 3.98 µM. 360,000 compounds, 0.35% hits. AID 602229;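 active = inhibition above the mean of all tested compounds plus 3 SD, cut at about 70% in these data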;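 note: 0% = DMSO with NR2E3 transfected cells and 100% = cells lacking NR2E3 construct; higher means lower luciferase signal from less NR2E3 corepressor binding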
GalR3 antag conf = confirmation of human galanin receptor 3 antagonists; shares compounds with GalR3 antagonist; HEK293 GalR3 CNG cAMP biosensor, membrane potential fluorescence; galR3 fused to GalR1 carboxy tail; challenged with forskolin and galanin at EC90; inhibition, % at 3 µM; 1,600 compounds, 59% hits;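 active = inhibition above the primary screen's cutoff, the mean inhibition of all screened compounds plus 3 SD, cut at about 13% in these data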;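 note: 0% = forskolin plus galanin and 100% = forskolin alone with DMSO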
HEK-CNG parental = acts as nonspecific agonist in parental HEK-CNG cells; shares compounds with GalR3 antagonist; HEK293-CNG parental cells, cAMP membrane potential fluorescence; normalised: DMSO wells 0%, forskolin wells 100%; activation, % at 3 µM; 1,600 compounds, 10% hits; AID 652268; in the data active = activation above about 1.3%
* marks the source's active call; other numbers are inactive results; . = not tested or not shown. In the library only some 1.8% were active in any assay of this set; here they are far more common.

SMILES	697 NFkB inh	Jurkat NFkB inh	Gli-Sufu antag	GalR3 antagonist	NR2E3 ag-1	NR2E3 ag-2	GalR3 antag conf	HEK-CNG parental
CC1CCCc2sc3nc(N4CCN(CCO)CC4)n4ncnc4c3c21 (stereo not drawn)	-8.3	-9.4	-4.2	22.4*	3.5	-10.8	42.6*	1.9*
COC(=O)C1=C(C)N(Cc2ccccc2C(F)(F)F)C(=NCc2cc(OC)c(OC)c(OC)c2)NC1c1cccc(Cl)c1 (stereo not drawn)	.	.	.	-6.9	.	.	.	.
COc1ccccc1CNS(=O)(=O)c1ccc(S(=O)(=O)NC2CC2)cc1	19.2	8.4	2.0	0.8	1.1	-48.7	.	.
CCc1ccc(OCC(=O)Nc2ccc(-c3cc4ccccc4oc3=O)c(OC)c2)cc1	-25.4	22.7	-11.6	26.0*	3.3	-54.3	66.3*	0.4
Cc1noc(C)c1Cn1nc(C(=O)O)c2ccccc2c1=O	19.2	18.3	-4.8	19.2*	2.2	-7.1	27.0*	0.6
CCOc1ccc(NS(=O)(=O)c2ccc3c(c2)n(C)c(=O)n3C)cc1	-17.2	-22.2	5.7	-6.5	0.3	1.6	.	.
O=C(c1ccc2c3c(cccc13)CC2)C1CCCN(Cc2ccncc2)C1 (stereo not drawn)	-6.0	23.6	9.3	0.1	-0.1	28.0	.	.
CCN1CCN(S(=O)(=O)c2cc(OCC(=O)NC3CCCCC3)c(C)cc2Cl)CC1	-61.1	22.1	5.6	24.8*	1.6	32.0	55.4*	0.1
CCOc1cc(/C=N/N=C(N)N)ccc1OCc1ccc(Cl)cc1	.	.	2.7	11.8	-1.1	-13.2	.	.
CCCCOc1ccc([N+](=O)[O-])cc1C(=O)O	11.6	-6.3	-3.8	16.7*	1.6	12.9	2.2	0.4
O=C1C(CN2CCCC2)CCCC1CN1CCCC1 (stereo not drawn)	.	.	4.8	15.1*	.	1.4	-1.1	1.0
COCCCn1cnn2c(=O)c3ccccc3nc2c1=O	.	.	.	-1.3	.	.	.	.
N#CC1=C(N)Oc2n[nH]c(-c3ccccc3)c2C1c1cccc(OC(=O)N2CCOCC2)c1 (stereo not drawn)	-14.8	8.6	10.2	28.2*	3.8	6.4	4.7	0.6
CC1CCN(C(=O)c2[nH]cnc2C(=O)NCc2ccccc2)CC1	8.0	-2.0	-21.1	.	4.4	-5.1	11.4	0.1
COc1cc(-c2[nH]nc3c2C(c2ccoc2)C(C#N)=C(N)O3)cc(OC)c1OC (stereo not drawn)	8.8	3.0	0.9	18.5*	-2.0	3.1	1.5	0.2
C/C(=C/C(=O)Nc1cccc(F)c1)N1CCCC1	-0.6	-21.2	0.3	17.5*	4.8	2.1	-0.1	0.0
O=C(CN1CCN(Cc2ccccc2F)C1=O)NC1CCCC1	12.3	12.8	7.9	12.6*	-1.6	-17.5	4.2	0.1
COCc1[nH]nc2c1C(c1ccc(F)cc1)N(Cc1ccccc1)C2=O (stereo not drawn)	.	.	.	-7.0	.	.	.	.
CCOC(=O)C1=CCN(S(=O)(=O)c2ccc(Cl)cc2)C1c1ccc(Br)cc1 (stereo not drawn)	.	.	.	-3.0	.	.	.	.
N#CCSc1nnc(-c2sc3ccccc3c2Cl)o1	-24.8	-11.5	-10.5	-5.5	-2.2	-9.1	.	.
Cc1ccc(C(=O)Nc2ccc(N3CCN(C)CC3)cc2)cc1	-85.8	-90.9	-26.9	-3.8	-2.2	-65.3	.	.
Cc1ccc(Oc2cccc3c2S(=O)(=O)N([C@H](C)c2ccccc2)C[C@@H](COCc2ccccc2)O3)cc1	.	.	.	-5.2	.	.	.	.
Cc1cc(/C=N/n2c(COc3ccccc3)nc3ccccc3c2=O)c(O)c([N+](=O)[O-])c1	-55.0	2.9	9.7	31.2*	1.6	-37.4	43.7*	-0.6
CCOC(=O)C1CCN(S(=O)(=O)c2ccc3c(c2)CC(C)N3C(=O)C2CC2)CC1 (stereo not drawn)	-14.7	2.3	6.5	17.2*	0.7	-8.7	8.3	0.2
COC(=O)[C@]12C[C@H](CC(=O)N3CCC(c4ccccc4)CC3)C(=O)N(Cc3ccccc3)C1=C[C@H](C1CCCC1)O[C@@H]2C	.	.	.	3.7	.	.	.	.

Compound activity deposited in PubChem by several laboratories.
